pIC50, pKd: −log10 of the molar value. Each block holds one compound with its values, some of them ahead of it. Calls of active or inactive are those of the source. No cut-off for these calls is given here.
How the values were obtained:
[1] = target: T1, Lysophosphatidic acid receptor 1 (Homo sapiens, UniProt Q92633); test: Antagonist activity at recombinant human LPA1 expressed in CHO cells assessed as reduction in LPA-induced intracellular calcium level pretreated followed by LPA addition by Fura-2-AM dye based fluorescence assay; type: functional, cell-based
T1 sequence (Q92633 whole entry): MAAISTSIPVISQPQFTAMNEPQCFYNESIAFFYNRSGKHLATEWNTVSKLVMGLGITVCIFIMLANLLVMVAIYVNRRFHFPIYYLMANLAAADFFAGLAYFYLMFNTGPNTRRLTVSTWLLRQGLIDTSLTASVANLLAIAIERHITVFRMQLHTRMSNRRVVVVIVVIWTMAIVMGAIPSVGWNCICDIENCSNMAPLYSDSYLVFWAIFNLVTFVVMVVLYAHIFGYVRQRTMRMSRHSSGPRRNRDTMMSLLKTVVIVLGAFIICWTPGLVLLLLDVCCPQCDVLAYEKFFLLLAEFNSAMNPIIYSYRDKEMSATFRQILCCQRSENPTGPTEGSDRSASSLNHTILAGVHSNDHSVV
Method in brief: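 LPA-induced Ca²⁺ mobilization in CHO cells stably expressing the LPA1 receptor, with 10 min incubation. IC50 was obtained by nonlinear regression of 4-point dose–response curves, with 95% confidence intervals.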

[2] = Half life in rat microsomes in presence of NADPH; type: ADME, Microsome
[3] = Half life in human microsomes in presence of NADPH; type: ADME, Microsome
[4] = tested on: Rattus norvegicus; test: Inhibition of LPA-induced increase of intraurethral pressure in po dosed rat measured after 1 hr; type: functional; conditions: for ED50: read-out: ID50 (the source's name)
Method in brief: (§1)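 Conscious rats were given compound or vehicle (20% STPG) orally, 3 mg/kg. At 1, 3, 6, 9, 12, 18 or 24 h, LPA (300 μg/kg) was injected i.v. and intraurethral pressure was measured under short-term anesthesia. Inhibition was calculated versus vehicle. ID50 was determined from oral dose–response at 1 h.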

[5] = tested on: Rattus norvegicus; test: Inhibition of LPA-induced increase of intraurethral pressure in po dosed rat measured after 6 hrs; type: functional; method in brief: as §1
[6] = Total clearance in rat at 1 mg/kg, iv; type: ADME, organism-based; conditions: in vivo
[7] = tested on: Rattus norvegicus; test: Inhibition of LPA-induced increase of intraurethral pressure in rat at 3 mg/kg, po measured after 1 hr relative to control; type: functional; method in brief: as §1
[8] = tested on: Rattus norvegicus; test: Inhibition of LPA-induced increase of intraurethral pressure in rat at 3 mg/kg, po measured after 6 hrs relative to control; type: functional; method in brief: as §1
[9] = tested on: Canis familiaris; test: Inhibition of LPA-induced increase of intraurethral pressure in dog at 1 to 3 mg/kg, po measured up to 24 hrs; type: functional, organism-based; conditions: Canis lupus familiaris
Method in brief: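 Conscious dogs were dosed orally at 1 or 3 mg/kg. LPA (300 μg/kg i.v.) was injected at 0.5, 1, 2, 4, 6, 9, 12 and 24 h, and intraurethral pressure was measured in conscious animals. Response was expressed as % of each dog's predose (0 h) IUP.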

[10] = tested on: Rattus norvegicus; test: Inhibition of LPA-induced increase of intraurethral pressure in rat at 3 mg/kg, po measured at 18 hrs relative to control; type: functional; method in brief: as §1
[11] = tested on: Canis familiaris; test: Inhibition of LPA-induced increase of intraurethral pressure in dog at 1 mg/kg, po measured after 24 hrs relative to control; type: functional; conditions: Canis lupus familiaris
[12] = target: T1, Lysophosphatidic acid receptor 1; test: Binding affinity to recombinant human LPA1 expressed in CHO cell membranes measured after 0.5 hrs by scintillation counting method; conditions: for Bmax: tested as the 3H-labelled form
[13] = target: T1, Lysophosphatidic acid receptor 1; test: Binding affinity to recombinant human LPA1 expressed in CHO cell membranes measured after 1 hr by scintillation counting method; conditions: for Bmax: tested as the 3H-labelled form
[14] = target: T1, Lysophosphatidic acid receptor 1; test: Binding affinity to recombinant human LPA1 expressed in CHO cell membranes measured after 2 hrs by scintillation counting method; conditions: for Bmax: tested as the 3H-labelled form
[15] = target: T1, Lysophosphatidic acid receptor 1; test: Binding affinity to recombinant human LPA1 expressed in CHO cell membranes measured after 4 hrs by scintillation counting method; conditions: for Bmax: tested as the 3H-labelled form
[16] = target: T1, Lysophosphatidic acid receptor 1; test: Binding affinity to recombinant human LPA1 expressed in CHO cell membranes measured after 2 hrs at 4 degC by scintillation counting method
[17] = target: T1, Lysophosphatidic acid receptor 1; test: Binding affinity to recombinant human LPA1 expressed in CHO cell membranes measured after 2 hrs at room temperature by scintillation counting method
[18] = target: T1, Lysophosphatidic acid receptor 1; test: Binding affinity to recombinant human LPA1 expressed in CHO cell membranes measured after 2 hrs at 37 degC by scintillation counting method
[19] = target: T1, Lysophosphatidic acid receptor 1; test: Antagonist activity at recombinant human LPA1 expressed in CHO cell […] pretreated for 24 hrs prior to Fura-2-AM dye addition for 1 hr followed by LPA stimulation measured after 3 mins by fluorescence assay; type: functional, cell-based
Method in brief: (§2)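 Ca²⁺ mobilization in CHO cells stably expressing LPA1. Compound was added at cell seeding and incubated 24 h, and was held at the same concentration through Ca²⁺-indicator loading and LPA stimulation. In the wash-out variant, compound was removed before LPA stimulation. IC50 was obtained with 95% confidence intervals.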

[20] = target: T1, Lysophosphatidic acid receptor 1; test: Antagonist activity at recombinant human LPA1 expressed in CHO cell […] pretreated for 24 hrs prior to Fura-2-AM dye addition for 1 hr followed by compound washout and subsequent LPA stimulation measured after 3 mins by fluorescence assay; type: functional, cell-based; method in brief: as §2
[21] = tested on: Rattus norvegicus; test: Inhibition of LPA-induced increase of intraurethral pressure in rat at 3 mg/kg, po measured up to 12 hrs relative to control; type: functional; method in brief: as §1
[22] = target: Lysophosphatidic acid receptor 1 (Rattus norvegicus) (UniProt P61794); test: Antagonist activity at LPA1 in CD(SD)IGS rat urethra assessed as inhibition of LPA-induced urethra contraction at 1 uM pretreated for 30 mins followed by LPA addition; type: functional
Chain of Lysophosphatidic acid receptor 1 (Rattus norvegicus) (P61794 whole entry): as the sequence (Q92633 whole entry) above, with I4A, I8S, P22Q, H40Y, I61V, E193D, N194H, I269V, S331N, T335N counted along it
Method in brief: (§3)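 Isolated rat urethra. Contraction to 10 μM LPA was recorded as 100% control. Medium was exchanged, then 1 μM test compound was added for 30 min and contraction to 10 μM LPA recorded. Tissue was washed with compound-free medium three times every 10 min before each LPA re-challenge, two wash-out rounds. Expressed as % inhibition, mean ± SD, n = 3.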

[23] = target: Lysophosphatidic acid receptor 1 (Rattus norvegicus) (UniProt P61794); test: Antagonist activity at LPA1 in CD(SD)IGS rat urethra assessed as inhibition of LPA-induced urethra contraction at 1 uM pretreated for 30 mins prior to LPA addition followed by compound washout every 10 minutes for 2 times and subsequent LPA stimulation; type: functional; method in brief: as §3
[24] = tested on: Rattus norvegicus; test: Inhibition of LPA-induced increase of intraurethral pressure in rat at 3 mg/kg, po measured after 3 hrs relative to control; type: functional; method in brief: as §1

SMILES: COc1cc([C@@H](O)[C@@H](CC2Cc3ccccc3C2)Cn2ccc(CCC(=O)O)c2)cc(OC)c1C
- pIC50 [1]: 7.07
- half-life [2]: 0.25 h
- half-life [3]: 1.32 h
- clearance [6]: 20.5 mL/min/kg
- inhibition [9]: Active
- inhibition in vivo at 3 mg/kg [10]: 47%
- inhibition in vivo at 1 mg/kg [11]: 30%
- Bmax [12]: 974 cpm
- Bmax [13]: 973 cpm
- Bmax [14]: 942 cpm
- Bmax [15]: 956 cpm
- Bmax ([16]; tested as the 3H-labelled form): 1030 cpm
- Bmax ([17]; tested as the 3H-labelled form): 942 cpm
- Bmax ([18]; tested as the 3H-labelled form): 1110 cpm
- pIC50 [19]: 9.80
- pIC50 [20]: 9.72

SMILES: COc1cc(C(=O)N(C/C=C/c2ccccc2)Cc2ccc(CC(=O)O)cc2)cc(OC)c1C
- pIC50 [1]: < 6.00
- half-life [2]: > 3.33 h
- half-life [3]: 2.72 h

SMILES: [3H]C(CN(Cc1ccc(CC(=O)O)cc1)C(=O)c1cc(OC)c(C)c(OC)c1)C([3H])c1ccccc1 (stereo not given)
- pKd [12]: 8.09
- pKd [13]: 8.18
- pKd [14]: 8.22
- pKd [15]: 7.99

SMILES: COc1cc([C@@H](O)[C@@H](CC2Cc3ccccc3C2)Cn2ccc(CC(=O)O)c2)cc(OC)c1C
- pIC50 [1]: 7.21
- half-life [2]: 0.567 h
- half-life [3]: 1.08 h
- clearance [6]: 19.2 mL/min/kg
- inhibition [9]: Active
- inhibition in vivo at 3 mg/kg [21]: 52%

SMILES: COc1cc(C(=O)N(CCCc2ccccc2)Cc2ccc(CC(=O)O)cc2)cc(OC)c1C
- inhibition [22]: Active
- inhibition [23]: inactive
- Bmax [12]: 3420 cpm
- Bmax [13]: 3560 cpm
- Bmax [14]: 2450 cpm
- Bmax [15]: 2740 cpm

SMILES: COc1cc([C@@H](O)[C@@H](CCCc2cccs2)Cn2ccc(CCC(=O)O)c2)cc(OC)c1C
- pIC50 [1]: 7.35
- half-life [2]: < 0.25 h
- half-life [3]: 1.25 h
- inhibition [8]: inactive
- inhibition in vivo at 3 mg/kg [24]: 70%

SMILES: COc1cc([C@@H](O)[C@@H](CCCc2ccsc2)Cn2ccc(CCC(=O)O)c2)cc(OC)c1C
- pIC50 [1]: 7.42
- half-life [2]: < 0.25 h
- half-life [3]: 1.1 h
- inhibition [8]: inactive
- inhibition in vivo at 3 mg/kg [24]: 70%

SMILES: COc1cc([C@@H](O)[C@@H](CCCc2ccccc2)Cn2cnc(CC(=O)O)c2)cc(OC)c1C
- pIC50 [1]: 6.74

SMILES: [3H]C(C(=O)O)C([3H])c1ccn(C[C@H](CC2Cc3ccccc3C2)[C@H](O)c2cc(OC)c(C)c(OC)c2)c1 (stereo not given in full)
- pKd [12]: 8.63
- pKd [13]: 8.90
- pKd [14]: 9.13
- pKd [15]: 9.31
- pKd [16]: 7.65
- pKd [17]: 9.13
- pKd [18]: 9.47

SMILES: COc1cc(C(=O)C(CCCc2ccccc2)Cc2ccc(CC(=O)O)cc2)cc(OC)c1C (stereo not given)
- pIC50 [1]: 6.34

SMILES: COc1cc([C@@H](O)[C@@H](CCCc2ccccc2)Cn2ccc(CCC(=O)O)n2)cc(OC)c1C
- pIC50 [1]: 7.40

SMILES: COc1cc([C@@H](O)[C@@H](CCCc2ccccc2)Cn2nc(C)c(CC(=O)O)c2C)cc(OC)c1C
- pIC50 [1]: 6.28

SMILES: COc1cc([C@@H](O)[C@@H](CCCc2ccccc2)Cn2ccc(C(=O)O)c2)cc(OC)c1C
- pIC50 [1]: 6.92

SMILES: COc1cc([C@@H](O)[C@@H](CCCc2ccccc2)Cc2ccc(CC(=O)O)cc2)cc(OC)c1C
- pIC50 [1]: 7.21
- inhibition [4]: Dose-dependent effect
- ED50 [4]: 0.97 mg/kg
- inhibition [22]: Active
- inhibition [23]: Active

Further compounds by rising pIC50 [1], results first:

- pIC50 [1]: 7.47
SMILES: COc1cc([C@@H](O)[C@@H](CCCc2ccccc2)Cn2cc(CCC(=O)O)cn2)cc(OC)c1C

- pIC50 [1]: 7.49
SMILES: COc1cc([C@@H](O)[C@@H](CCCc2ccccc2)Cn2ccc(CC(=O)O)n2)cc(OC)c1C

- pIC50 [1]: 7.52
SMILES: COc1cc([C@@H](O)[C@@H](CCCc2ccccc2)Cn2cc(CC(=O)O)cn2)cc(OC)c1C

- pIC50 [1]: 7.54
- half-life [2]: < 0.25 h
- half-life [3]: 1.37 h
SMILES: COc1cc([C@@H](O)[C@@H](CCCc2cccs2)Cn2ccc(CC(=O)O)c2)cc(OC)c1C
- inhibition [8]: inactive
- inhibition in vivo at 3 mg/kg [24]: 70%

- pIC50 [1]: 7.64
- half-life [2]: < 0.25 h
- half-life [3]: 1 h
- clearance [6]: 16.4 mL/min/kg
SMILES: COc1cc([C@@H](O)[C@@H](CCCc2ccsc2)Cn2ccc(CC(=O)O)c2)cc(OC)c1C
- inhibition in vivo at 3 mg/kg [7]: 75%
- inhibition in vivo at 3 mg/kg [8]: 23%

- pIC50 [1]: 7.66
SMILES: COc1cc([C@@H](O)[C@@H](CCCc2ccccc2)Cn2ccc(CCC(=O)O)c2)cc(OC)c1C

- pIC50 [1]: 7.89
- half-life [2]: < 0.25 h
- half-life [3]: 0.817 h
- clearance [6]: 50.1 mL/min/kg
SMILES: COc1cc([C@@H](O)[C@@H](CCCc2ccccc2)Cn2ccc(CC(=O)O)c2)cc(OC)c1C
- ED50 [4]: 0.6 mg/kg
- inhibition (INH) [5]: 33%
- inhibition [7]: Active
- inhibition in vivo at 3 mg/kg [8]: 33%
